This is an account of results in ChEMBL document CHEMBL1141169, “Discovery of 5-arylsulfonamido-3-(pyrrolidin-2-ylmethyl)-1H-indole derivatives as potent, selective 5-HT6 receptor agonists and antagonists” (J Med Chem, 2005).

In assay [1] the target is T1, 5-hydroxytryptamine receptor 6 (Homo sapiens, UniProt P50406). Description: Inhibition of [3H]LSD binding to human 5-hydroxytryptamine 6 receptor expressed in HeLa cells. Format: cell-based. The method in brief:
(§1)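 Competition binding against [3H]-LSD on cloned human 5-HT6 receptors stably expressed in HeLa cells. Ki determined in triplicate; single-point lines are % inhibition at 1000 nM.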

The target in assay [2] is T1, 5-hydroxytryptamine receptor 6. Description: Effective agonist concentration in cAMP release assay in HeLa cells expressing human 5-hydroxytryptamine 6 receptor. Format: functional, cell-based. Put shortly:
(§2)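 cAMP production read out across a range of ligand concentrations in HeLa cells stably transfected with the human 5-HT6 receptor, ligand given alone as agonist. EC50 and Emax each determined in triplicate.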

For assay [3], the target named is T2, 5-hydroxytryptamine receptor 1F (Homo sapiens, UniProt P30939).
T2 sequence (P30939 whole entry): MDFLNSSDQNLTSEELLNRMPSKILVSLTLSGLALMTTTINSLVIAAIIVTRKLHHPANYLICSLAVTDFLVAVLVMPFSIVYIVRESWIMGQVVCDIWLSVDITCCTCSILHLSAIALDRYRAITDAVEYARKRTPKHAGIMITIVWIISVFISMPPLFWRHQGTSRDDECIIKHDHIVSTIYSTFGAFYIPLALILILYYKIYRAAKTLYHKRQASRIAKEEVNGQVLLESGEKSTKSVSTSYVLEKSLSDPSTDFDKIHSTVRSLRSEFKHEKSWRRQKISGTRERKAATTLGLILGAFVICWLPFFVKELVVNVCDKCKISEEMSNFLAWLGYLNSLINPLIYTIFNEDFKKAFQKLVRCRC
Kind of assay: Inhibition of [3H]8-OH-DPAT binding to human 5-hydroxytryptamine 1F receptor expressed in CHO cells. Format: cell-based.

Assay [4] has as its target T1, 5-hydroxytryptamine receptor 6. Kind of assay: Maximum percentage agonism of cAMP production in HeLa cells expressing human 5-hydroxytryptamine 6 receptor. Format: functional, cell-based. Put shortly: as §2
In general terms: cAMP levels reflect the balance of adenylyl cyclase and phosphodiesterase activity.

In assay [5] the target is T3, 5-hydroxytryptamine receptor 1A (Homo sapiens, UniProt P08908).
T3 sequence (P08908 whole entry): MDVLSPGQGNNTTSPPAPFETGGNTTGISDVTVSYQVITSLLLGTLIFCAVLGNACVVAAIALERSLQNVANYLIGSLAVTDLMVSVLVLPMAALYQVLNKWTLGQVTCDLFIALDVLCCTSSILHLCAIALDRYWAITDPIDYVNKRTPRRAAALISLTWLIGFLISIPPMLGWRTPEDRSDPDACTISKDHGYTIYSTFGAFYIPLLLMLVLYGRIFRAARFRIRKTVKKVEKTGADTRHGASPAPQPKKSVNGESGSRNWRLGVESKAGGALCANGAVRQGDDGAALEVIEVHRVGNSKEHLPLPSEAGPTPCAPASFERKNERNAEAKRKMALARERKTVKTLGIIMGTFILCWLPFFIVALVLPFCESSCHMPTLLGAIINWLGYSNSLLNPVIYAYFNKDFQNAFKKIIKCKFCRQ
Description: Inhibition of [3H]8-OH-DPAT binding to human 5-hydroxytryptamine 1A receptor expressed in CHO cells. Format: cell-based. The method in brief:
(§3)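 Radioligands: 5-HT1A, 8-hydroxy-[3H]-DPAT; 5-HT2C, [3H]-5-HT; 5-HT2A, [125I]DOI; D2, D3 and D4, [3H]spiperone. Ki determined in triplicate, or n = 1 where footnoted.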

Assay [6] concerns the target T4, 5-hydroxytryptamine receptor 2C (Homo sapiens, UniProt P28335).
T4 sequence (P28335 whole entry): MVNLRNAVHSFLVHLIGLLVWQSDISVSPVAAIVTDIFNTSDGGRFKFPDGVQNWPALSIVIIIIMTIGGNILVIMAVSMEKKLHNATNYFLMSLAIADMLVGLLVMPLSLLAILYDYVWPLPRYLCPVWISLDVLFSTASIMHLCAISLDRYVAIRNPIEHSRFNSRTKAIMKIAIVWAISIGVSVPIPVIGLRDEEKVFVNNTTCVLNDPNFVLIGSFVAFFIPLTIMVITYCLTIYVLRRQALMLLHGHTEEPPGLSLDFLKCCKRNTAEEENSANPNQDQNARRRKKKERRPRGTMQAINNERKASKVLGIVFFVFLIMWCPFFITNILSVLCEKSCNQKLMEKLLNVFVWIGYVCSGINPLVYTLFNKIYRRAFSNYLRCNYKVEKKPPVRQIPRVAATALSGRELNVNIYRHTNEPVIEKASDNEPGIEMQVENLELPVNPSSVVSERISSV
Kind of assay: Inhibition of [3H]5-HT binding to human 5-hydroxytryptamine 2C receptor expressed in CHO cells. Format: cell-based. Put shortly: as §3

The target in assay [7] is 5-hydroxytryptamine receptor 1D (Homo sapiens, UniProt P28221). Kind of assay: Inhibition of [3H]-8-OH-DPAT binding to human 5-hydroxytryptamine 1D receptor expressed in CHO cells. Format: cell-based.
The target in another assay is D(2) dopamine receptor (Homo sapiens, UniProt P14416). Kind of assay: Inhibition of [3H]spiperone binding to human dopamine receptor D2 expressed in CHO-K1 cells. Format: cell-based. Put shortly:
as §3

For the next assay, the target named is T5, D(4) dopamine receptor (Homo sapiens, UniProt P21917).
T5 sequence (P21917 whole entry): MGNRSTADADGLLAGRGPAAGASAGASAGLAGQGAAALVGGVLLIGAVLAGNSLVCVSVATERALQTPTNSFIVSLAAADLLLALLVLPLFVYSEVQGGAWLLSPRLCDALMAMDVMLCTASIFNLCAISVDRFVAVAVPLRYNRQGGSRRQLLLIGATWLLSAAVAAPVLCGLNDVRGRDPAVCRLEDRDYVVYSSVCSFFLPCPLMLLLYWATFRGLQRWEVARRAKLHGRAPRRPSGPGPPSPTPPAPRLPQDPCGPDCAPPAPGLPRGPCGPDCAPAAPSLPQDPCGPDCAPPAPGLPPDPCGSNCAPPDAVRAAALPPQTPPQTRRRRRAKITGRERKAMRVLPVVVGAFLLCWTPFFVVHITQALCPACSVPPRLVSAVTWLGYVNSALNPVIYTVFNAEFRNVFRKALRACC
Kind of assay: Inhibition of [3H]spiperone binding to human dopamine receptor D4 expressed in CHO-K1 cells. Format: cell-based. The method in brief: as §3

For the next assay, the target named is D(3) dopamine receptor (Homo sapiens, UniProt P35462). Kind of assay: Inhibition of [3H]spiperone binding to human dopamine receptor D3 expressed in CHO-K1 cells. Format: cell-based. The method in brief:
as §3

Assay [8] concerns the target T6, 5-hydroxytryptamine receptor 2A (Homo sapiens, UniProt P28223). Kind of assay: Percentage inhibition of [125I]DOI binding to human 5-hydroxytryptamine 2A receptor expressed in CHO cells at 1000 nM. Format: cell-based.
Assay [9] has as its target T1, 5-hydroxytryptamine receptor 6. Kind of assay: Percentage inhibition of [3H]LSD binding to human 5-hydroxytryptamine 6 receptor expressed in HeLa cells at 1000 nM. Format: cell-based. The method in brief: as §1
Assay [10] has the same target. The conditions noted are these: HeLa.
Assay [11] concerns the target T6, 5-hydroxytryptamine receptor 2A. Kind of assay: Inhibition of [125I]DOI binding to human 5-hydroxytryptamine 2A receptor expressed in CHO cells. Format: cell-based. The method in brief: as §3
Assay [12] concerns the target 5-hydroxytryptamine receptor 7 (Homo sapiens, UniProt P34969). Kind of assay: Inhibition of [3H]-LSD binding to 5-hydroxytryptamine 7 receptor expressed in CHO cells. Format: cell-based. Put shortly:
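Displacement of [3H]-LSD from human 5-HT7 receptor clone stably expressed in CHO cells. Ki in triplicate, or n = 1 where footnoted.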

T6 sequence (P28223 whole entry): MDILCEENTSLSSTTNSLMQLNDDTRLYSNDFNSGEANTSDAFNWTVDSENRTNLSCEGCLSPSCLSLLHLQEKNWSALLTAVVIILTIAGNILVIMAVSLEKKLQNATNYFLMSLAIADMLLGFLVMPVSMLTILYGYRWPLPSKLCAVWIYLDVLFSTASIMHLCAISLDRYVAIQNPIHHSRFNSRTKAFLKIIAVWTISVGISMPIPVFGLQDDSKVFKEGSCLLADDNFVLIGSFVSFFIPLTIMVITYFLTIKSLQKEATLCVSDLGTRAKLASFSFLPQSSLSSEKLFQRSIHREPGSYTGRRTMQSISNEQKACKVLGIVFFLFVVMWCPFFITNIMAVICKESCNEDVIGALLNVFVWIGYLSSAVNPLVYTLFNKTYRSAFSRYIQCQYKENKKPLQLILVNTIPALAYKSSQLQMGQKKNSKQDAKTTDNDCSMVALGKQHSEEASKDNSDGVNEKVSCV
T1 sequence (P50406 whole entry): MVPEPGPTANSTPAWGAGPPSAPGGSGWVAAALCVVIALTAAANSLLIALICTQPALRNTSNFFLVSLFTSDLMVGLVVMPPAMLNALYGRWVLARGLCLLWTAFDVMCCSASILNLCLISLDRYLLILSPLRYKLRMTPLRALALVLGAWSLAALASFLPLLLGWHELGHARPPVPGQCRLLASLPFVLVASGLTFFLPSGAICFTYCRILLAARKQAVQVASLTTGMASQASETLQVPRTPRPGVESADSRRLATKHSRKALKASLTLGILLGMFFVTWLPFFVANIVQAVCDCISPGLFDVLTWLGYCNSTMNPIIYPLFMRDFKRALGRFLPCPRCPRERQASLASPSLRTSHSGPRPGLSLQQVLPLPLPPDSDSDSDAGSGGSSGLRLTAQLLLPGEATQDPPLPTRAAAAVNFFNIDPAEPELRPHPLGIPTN
5-hydroxytryptamine receptor 1D, sequence (P28221 whole entry): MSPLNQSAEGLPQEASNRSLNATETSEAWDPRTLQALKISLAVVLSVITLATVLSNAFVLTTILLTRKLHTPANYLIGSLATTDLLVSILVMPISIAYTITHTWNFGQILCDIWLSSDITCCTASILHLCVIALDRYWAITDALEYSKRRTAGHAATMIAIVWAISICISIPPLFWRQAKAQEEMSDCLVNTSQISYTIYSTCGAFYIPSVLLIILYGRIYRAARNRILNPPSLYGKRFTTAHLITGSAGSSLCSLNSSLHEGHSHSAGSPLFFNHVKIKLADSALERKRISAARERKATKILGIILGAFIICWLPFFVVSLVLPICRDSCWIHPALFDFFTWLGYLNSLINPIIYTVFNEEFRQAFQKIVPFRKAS
D(3) dopamine receptor, sequence (P35462 whole entry): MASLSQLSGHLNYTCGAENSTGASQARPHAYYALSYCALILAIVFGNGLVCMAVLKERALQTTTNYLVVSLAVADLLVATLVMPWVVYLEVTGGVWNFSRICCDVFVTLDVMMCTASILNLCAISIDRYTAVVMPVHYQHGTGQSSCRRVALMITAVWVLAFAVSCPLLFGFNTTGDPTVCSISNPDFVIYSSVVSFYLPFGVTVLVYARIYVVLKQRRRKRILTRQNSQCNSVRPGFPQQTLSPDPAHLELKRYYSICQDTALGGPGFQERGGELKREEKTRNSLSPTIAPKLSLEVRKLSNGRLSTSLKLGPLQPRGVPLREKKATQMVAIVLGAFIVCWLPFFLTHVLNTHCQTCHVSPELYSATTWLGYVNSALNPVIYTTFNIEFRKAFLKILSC
D(2) dopamine receptor, sequence (P14416 whole entry): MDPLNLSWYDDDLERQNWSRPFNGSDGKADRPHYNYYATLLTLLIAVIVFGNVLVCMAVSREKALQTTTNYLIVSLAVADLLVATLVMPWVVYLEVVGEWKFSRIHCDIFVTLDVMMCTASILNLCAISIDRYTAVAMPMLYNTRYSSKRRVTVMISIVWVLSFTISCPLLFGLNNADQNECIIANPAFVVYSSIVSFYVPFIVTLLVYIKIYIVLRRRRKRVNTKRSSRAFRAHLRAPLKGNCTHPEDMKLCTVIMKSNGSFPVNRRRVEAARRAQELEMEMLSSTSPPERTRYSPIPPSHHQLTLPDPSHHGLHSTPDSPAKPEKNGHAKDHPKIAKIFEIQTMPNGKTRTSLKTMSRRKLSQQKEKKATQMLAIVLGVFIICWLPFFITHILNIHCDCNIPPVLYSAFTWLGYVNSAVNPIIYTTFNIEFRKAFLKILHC
5-hydroxytryptamine receptor 7, sequence (P34969 whole entry): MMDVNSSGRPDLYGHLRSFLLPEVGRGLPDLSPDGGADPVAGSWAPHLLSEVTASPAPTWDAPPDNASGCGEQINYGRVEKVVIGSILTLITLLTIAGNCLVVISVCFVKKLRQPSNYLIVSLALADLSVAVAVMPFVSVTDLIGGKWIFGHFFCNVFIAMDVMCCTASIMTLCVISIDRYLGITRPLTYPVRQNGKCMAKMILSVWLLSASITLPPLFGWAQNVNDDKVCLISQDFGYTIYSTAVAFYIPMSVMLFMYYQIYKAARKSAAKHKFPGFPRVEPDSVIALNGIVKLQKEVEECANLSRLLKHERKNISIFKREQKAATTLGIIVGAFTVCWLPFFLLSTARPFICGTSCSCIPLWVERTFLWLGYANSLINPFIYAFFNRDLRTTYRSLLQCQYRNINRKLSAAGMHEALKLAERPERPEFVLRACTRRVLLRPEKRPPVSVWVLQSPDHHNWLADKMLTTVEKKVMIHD

In the case of `O=S(=O)(Nc1ccc2[nH]cc(C[C@H]3CCCN3)c2c1)c1ccccc1Cl`, the Ki in [1] is 3 nM; in assay [3], 12.3 nM; in assay [5], 552 nM; in assay [6], 566 nM; in assay [7] it was more than 1000 nM; on D(2) dopamine receptor it was more than 5000 nM. Also, the Ki at D(4) dopamine receptor and at D(3) dopamine receptor was more than 5000 nM throughout. Besides, it took 1.3 nM to reach a half-maximal effect in assay [2] (EC50). For the same compound, the Emax in [4] came out at 100%.
In the case of `O=S(=O)(Cc1ccccc1I)Nc1ccc2[nH]cc(C[C@H]3CCCN3)c2c1`, in assay [8], the inhibition came out at 42%. Besides, in [4], the Emax is 100%.
Turning to `COc1ccc(S(=O)(=O)Nc2ccc3[nH]cc(C[C@@H]4CCCN4)c3c2)cc1`, in assay [9], the inhibition turned out to be 64%.
For the compound `O=S(=O)(Nc1ccc2[nH]cc(C[C@@H]3CCCN3)c2c1)c1ccc(F)cc1`, the inhibition in assay [9] is 74%.
Compound `COc1ccc2c(c1)c(CCN(C)C)cn2S(=O)(=O)c1ccccc1` showed an Affinity in assay [10] of 16 nM.
For `CN1CCC[C@@H]1Cc1c[nH]c2ccc(NS(=O)(=O)c3cccc(Cl)c3)cc12`, the Ki in assay [1] was 0.4 nM; in assay [11], 269 nM; in assay [3], 2.7 nM; in [12] it was 24 nM; in assay [5], 200 nM; in [6] it was 231 nM. Further, the Ki is 4.7 nM in assay [7], more than 2000 nM at D(2) dopamine receptor, more than 5000 nM on D(4) dopamine receptor and 930 nM on D(3) dopamine receptor. In assay [2], this compound registered a concentration for a half-maximal effect (EC50) of 1.6 nM. In addition, the Emax in [4] amounted to 100%.
Turning to `CN1CCC[C@@H]1Cc1c[nH]c2ccc(NS(=O)(=O)c3ccccc3Cl)cc12`, the Ki in assay [1] came to 1 nM; in [11] it was 367 nM; in [3], 16 nM; in assay [12], 74 nM; in assay [5], 170 nM; in assay [6] it was 289 nM. Besides, the Ki in [7] is 29.5 nM; on D(2) dopamine receptor, more than 2000 nM; at D(4) dopamine receptor it was more than 5000 nM; on D(3) dopamine receptor, more than 1000 nM. The compound further registered an EC50 in [2] of 1.1 nM. This compound had an Emax in [4] of 100%.

What is called Ki is a measure of affinity in units of concentration, obtained from inhibition or displacement. Higher therefore signals a looser hold on the target. By EC50 is commonly meant the midpoint of the concentration-response curve. Low values mean an effect from little substance, high ones a need for much substance. The term Emax denotes the size of the effect at its maximum, as opposed to the concentration needed. In general, inhibition refers to the change of the read-out against control, counted positive when it falls. Low readings indicate little suppression, high ones strong suppression.
